H9c2 TAG inh = inhibitors of triacylglycerol accumulation, primary screen, cell-based, uHTS, fluorescence, H9c2 | H9c2 cells, Nile Red lipid (TAG) fluorescence; cells loaded with 200 µM oleic acid | inhibition, % at 12.5 µM | 230,000 tested, 0.66% active;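 active means pattern-corrected inhibition of lipid staining of at least 50% with the nuclear-stain viability signal not falling by more than 50%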;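 further: 0% = DMSO wells and 100% = triacsin C control wells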
Arr AP2 block = inhibitors of beta-arrestin/AP2 binding, primary screen, biochemical, GPCR trafficking, flow cytometry. FITC-arrestin peptide / GST-AP2 beads; AP2 beta2 appendage carries R879A mutation. inhibition, % at 10 µM. 340,000 tested, 0.31% active. AID 504490, 2011;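 active means inhibition above a set limit, near 3 SD of compounds lacking own fluorescence, cut at about 54% in these data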;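 further: plate controls were DMSO wells for no effect and 5 µM unlabelled arrestin peptide for full effect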
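Assay system: GST-AP2 R879A bound to glutathione beads, E. coli-expressed; Medium: PBS with 0.05% Tween 20 and 0.1% BSA; Also added: fluorescein-tagged arrestin peptide at 50 nM final; Timing: 12 min plus 1 h, RT; Measured by: flow cytometry, FL1 (488/535 nm); Evaluation: percent drop in bead-associated FITC signal.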
Beta2AR agonist = beta2AR agonists driving receptor internalization, primary screen, cell-based, FAP fluorogen, flow cytometry; Am2.2-beta2AR cells; 340,000 tested, 0.43% active; Beta-2 adrenergic receptor (Homo sapiens), P07550; response, % (test concentration not listed);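 active means response above a set limit, near 3 SD of response in nonfluorescent compounds, cut at about 42% in these data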
NTR1 agonist = agonists of human NTR1, primary screen, imaging, U2OS cells, beta-arrestin-GFP, high content. Neurotensin receptor type 1 (Homo sapiens), P30989. NTR1-U2OS beta-arrestin-GFP spot imaging, agonist mode. activation, % at 20 µM. 330,000 tested, 0.17% active;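 active means activation at or above 40% of the spot to cytoplasm intensity ratio, with at least 20 cells analyzed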;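 further: 0% = DMSO without peptide and 100% = 100 nM NTR1 peptide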
Lipid droplet = inhibitors of hepatocyte lipid droplet formation, primary screen, imaging, high-throughput imaging, BODIPY stain; AML12 mouse hepatocytes, oleate lipid droplets; 240,000 tested, 0.4% active; inhibition, % at 6.5 µM;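 active means lipid droplet intensity inhibited by at least 50%, with more than 500 cells counted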
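Technique: fluorescence imaging, 20x objective, two fields per well / Assay system: AML12 hepatocytes (mouse) / Measure: % inhibition of lipid droplet signal / Doses: 6.5 µM single-point dosing / Incubation: overnight exposure / Reagent: 100 µM oleic acid challenge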
GRK2 aptamer HTS = compounds blocking aptamer binding on GRK2 – biochemical, human GRK2, bead flow cytometry, HTS, primary screen. Beta-adrenergic receptor kinase 1 (Homo sapiens), P25098. FAM-aptamer displacement from GRK2. inhibition of aptamer binding, % at 10 µM. 330,000 tested, 0.59% active. AID 488847, 2010;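 active means inhibition of aptamer binding above 40%, roughly 3 SD of noise, on plates passing a quality check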;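 further: median bead fluorescence of bound FAM aptamer so fluorescent compounds give negative values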
Target sequence (P25098 whole entry, looked up): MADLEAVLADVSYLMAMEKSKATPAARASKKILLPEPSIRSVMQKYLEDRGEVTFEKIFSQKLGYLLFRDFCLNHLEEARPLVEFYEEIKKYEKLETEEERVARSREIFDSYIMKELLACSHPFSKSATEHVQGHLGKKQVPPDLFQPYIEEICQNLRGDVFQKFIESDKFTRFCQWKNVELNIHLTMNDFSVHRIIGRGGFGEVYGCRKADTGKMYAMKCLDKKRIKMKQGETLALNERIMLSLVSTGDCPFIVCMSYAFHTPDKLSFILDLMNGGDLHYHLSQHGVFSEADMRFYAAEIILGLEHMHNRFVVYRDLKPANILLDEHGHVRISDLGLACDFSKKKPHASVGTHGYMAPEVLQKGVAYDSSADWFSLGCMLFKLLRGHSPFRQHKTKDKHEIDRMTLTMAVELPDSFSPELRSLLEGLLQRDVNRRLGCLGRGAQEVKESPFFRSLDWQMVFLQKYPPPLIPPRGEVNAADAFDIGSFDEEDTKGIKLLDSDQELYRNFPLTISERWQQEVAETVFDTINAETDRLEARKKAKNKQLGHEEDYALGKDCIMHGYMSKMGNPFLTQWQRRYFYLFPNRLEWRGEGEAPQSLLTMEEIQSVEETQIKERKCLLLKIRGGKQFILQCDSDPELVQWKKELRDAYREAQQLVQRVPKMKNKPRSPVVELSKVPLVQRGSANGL
GRK2 CP1 = GRK2 aptamer-displacing inhibitors, retest, confirmation, biochemical, cherry pick 1, bead flow cytometry; shares compounds with GRK2 aptamer HTS; bead-bound GRK2, FAM-aptamer displacement; aptamer displacement, % at 10 µM; 2,000 tested, 4% active; AID 504451, 2011;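 active means aptamer displacement above 40%, near three times the noise of non-fluorescent compounds, on plates passing quality checks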;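 further: negative values mostly reflect intrinsic compound fluorescence rather than true enhancement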
Aptamer quench 1 = counter-screen for GRK2 aptamer inhibitors: fluorescent aptamer quenchers; fluorescence change (kMESF span), kMESF (no concentration beside the values); 110 tested, under 10 active; shares compounds with GRK2 aptamer HTS; Fluorescent RNA aptamer beads, quenching, flow cytometry; stronger effect = higher value;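 active means compounds whose bead fluorescence drops by more than 37 kMESF across the dose range, marking them as dye quenchers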
FAM quench CP1 = aptamer fluorescence quenching in GRK2 counter-screen. Carboxyfluorescein RNA aptamer on beads, flow cytometry quenching; stronger effect = lower value. shares compounds with GRK2 aptamer HTS. AID 504580. fluorescence response (% of DMSO), % at 10 µM. 2,000 tested, under 10 active;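 active means compounds that quench the bead-bound fluorescent RNA probe, cutting fluorescence to under half of the solvent control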;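 further: counterscreen run without GRK2 so only probe quenching by compound is measured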
GRK2 confirm 2 = GRK2 aptamer-displacing inhibitors, hit retest, confirmation, biochemical, cherry pick 2, bead flow cytometry; inhibition of aptamer binding, % at 10 µM; AID 504782, 2011; 360 tested, under 10 active; shares compounds with GRK2 aptamer HTS; bead-bound GRK2, FAM-aptamer displacement;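 active means inhibition of aptamer binding above 40%, about triple the noise seen with nonglowing compounds, on plates passing quality control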;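 further: negative values mostly come from compounds that fluoresce themselves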
FAM quench SP = aptamer fluorescence quenching in GRK2 counter-screen; 360 tested, under 10 active; carboxyfluorescein RNA aptamer beads, flow cytometry quenching; stronger effect = lower value; shares compounds with GRK2 aptamer HTS; fluorescence response vs DMSO, % at 10 µM;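 active means response vs DMSO under 50%, meaning signal dropped by over half, treated as fluorescence quencher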;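 further: labelled aptamer on streptavidin beads without GRK2 as a quench counter-screen; 100% = bead fluorescence of DMSO wells and lower means quenching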
* marks the source's active call; other numbers are inactive results; / = no result shown; ! = not active in a repeat. Shown are actives, neighbours in structure and some others; about 2% of the full set was active somewhere.

SMILES | H9c2 TAG inh | Arr AP2 block | Beta2AR agonist | NTR1 agonist | Lipid droplet | GRK2 aptamer HTS | GRK2 CP1 | FAM quench CP1 | others
O=C(NC1CCCCC1)N1CCCc2ccccc21 | 1.5 | -4.5 | -8.3 | -0.5 | / | 2.0 | / | /
COc1ccc(CNC(=O)c2ccncc2)cc1 | 2.7 | -4.3 | 6.1 | 1.1 | -0.8 | 0.0 | / | /
CCOC(=O)c1cc2c(C)n(-c3ccc(N(C)C)cc3)c(C)c2cc(C(=O)OCC)c1=O | / | -1.3 | -3.6 | 0.3 | / | 69.0* | -0.5 | 103.2
CCOC(=O)C1(CCc2ccccc2)CCN(C(=O)CN2C(=O)CSC2=O)CC1 | 3.4 | 6.5 | -2.8 | 1.2 | -1.2 | 92.0* | -5.5 | 98.7
O=C(/C=C/c1ccc2c(c1)OCO2)NCCSCc1ccc(Cl)cc1 | -9.1 | -2.9 | -2.2 | 1.4 | / | 0.0 | / | /
NC(=O)c1nsc(C(=O)N(c2ccccc2)C(C(=O)NCc2ccc(F)cc2)c2ccc(O)cc2)c1N (configuration not stated) | / | -2.6 | 16.9 | 0.9 | 0.9 | 4.0 | / | /
O=C(Cn1cncn1)c1ccc(Cl)cc1 | / | -1.1 | 29.0 | -0.7 | 3.9 | 1.0 | / | /
CC1=NN(c2cccc(C(=O)O)c2)C(=O)/C1=C\C=C\c1ccco1 | -7.3 | 8.5 | 6.2 | -1.1 | -3.7 | 83.0* | 59.9* | 96.5 | Aptamer quench 1=9.6
Cc1cc(C)cc(N(CC(=O)NC2CCCC2)S(=O)(=O)c2c(C)[nH]c(=O)[nH]c2=O)c1 | 5.5 | 4.1 | 1.9 | 0.6 | -15.8 | 2.0 | / | /
O=C(c1ccccc1)c1cc([N+](=O)[O-])ccc1N1CCCC1 | -30.8 | 9.4 | -12.8 | -1.0 | 2.2 | 100.0* | / | / | GRK2 confirm 2=-3.5;FAM quench SP=100.0
O=C(O)C[C@H]1c2cc(F)ccc2S(=O)(=O)N1C1CCCC1 | -10.2 | -5.7 | -5.0 | -0.6 | / | 44.0* | -2.0 | 98.2
COc1ccccc1NC(=O)Cc1nnc(SCC(=O)NC2=NCCS2)n1C | / | 2.4 | -10.2 | -0.4 | -2.7 | 1.0 | / | /
CNS(=O)(=O)c1cccc(C(=O)OC2CCOC2=O)c1 (configuration not stated) | / | -9.3 | -2.6 | -1.7 | 1.6 | 34.0 | / | /
CCc1nnc(NC(=O)CCS(=O)(=O)c2ccccc2)s1 | / | 0.6 | -6.0 | 0.4 | -15.4 | 0.0 | -1.0 | 99.9
Cc1cc(O)cc2c1C1CCC3(C)C(=O)CCC3C1C=C2 (configuration not stated) | 2.4 | 24.6 | -19.9 | / | / | / | / | /
CCOc1ccc(NS(=O)(=O)c2ccc3[nH]c(=O)[nH]c3c2)cc1 | 3.6 | -3.4 | 11.3 | -0.1 | 3.4 | 50.0* | -2.8 | 95.7
Cc1cnc(C(=O)OCC(=O)c2ccc(C)s2)cn1 | 10.9 | -7.3 | 3.0 | 2.0 | / | 45.0* | -1.2 | 103.3
CCC(C)(C)n1nnnc1C(c1ccc2ncccc2c1)N1CCN(c2nc3ccccc3s2)CC1 (configuration not stated) | / | -7.9 | 4.2 | 0.5 | 3.8 | 25.0 | 2.7 | 74.8
COc1ccccc1CNc1ccc(CNc2ncn[nH]2)cc1 | 10.3 | 6.5 | -6.9 | -0.8 | 2.0 | 52.0* | -1.1 | 98.4
Cc1cc(C)n2nc(C(=O)N3CCCC(Nc4ccc(F)c(F)c4)C3)cc2n1 (configuration not stated) | 0.5 | 39.7 | 4.0 | -0.7 | -14.8 | 85.0* | / | / | GRK2 confirm 2=8.5;FAM quench SP=102.0
COc1cc(SC)ccc1C(=O)NNC(=O)c1cc(C)oc1C | -25.3 | -16.8 | -6.2 | -0.3 | / | 45.0* | -4.2 | 101.5
CC1(C(=O)NS(=O)(=O)c2ccccc2Cl)CCN1C(=O)CCc1cccs1 (configuration not stated) | 16.0 | / | / | / | / | / | / | /
O=C(Nc1ccccn1)Nc1ccccc1[N+](=O)[O-] | / | -9.2 | -8.7 | 0.4 | -1.8 | 13.0 | 0.3 | 102.9
COc1ccc(-c2nc(CNS(=O)(=O)c3ccc(OC)c(OC)c3)cs2)cc1 | -5.6 | -4.6 | -4.1 | 0.6 | -2.3 | 84.0* | 0.8 | 104.8
CCOC(=O)C1=C(CS(=O)(=O)c2ccccc2)NC(=O)NC1c1ccc(OC)c(OC)c1 (configuration not stated) | -10.4 | -8.9 | -3.4 | -0.8 | -19.8 | 40.0 | 1.1 | 101.1
SMILES | H9c2 TAG inh | Arr AP2 block | Beta2AR agonist | NTR1 agonist | Lipid droplet | GRK2 aptamer HTS | GRK2 CP1 | FAM quench CP1 | others
Cc1cc2ccccc2n1CCNC(=O)c1ccccc1 | -3.6 | 26.4 | -2.5 | -1.3 | / | 100.0* | 29.5 | 102.1 | Aptamer quench 1=-1.8
Cc1ccnc(NCc2ccc(Cl)cc2)c1 | / | 1.7 | 0.3 | 0.0 | 2.2 | 3.0 | / | /
O=C(O)CCNc1ccc(NCCC(=O)O)c2c1C(=O)c1ccccc1C2=O | / | 12.7 | 16.3 | -1.8 | -11.8 | 42.0* | 31.3 | 90.2
Fc1ccc(CNc2cnccn2)cc1 | / | 26.7 | 0.8 | -0.5 | / | 64.0* | -1.0 | 99.5
Cn1c(SCC(=O)N2c3ccccc3Sc3ccccc32)nc2ccccc21 | -14.3 | 5.2 | -1.2 | 1.7 | -11.0 | 0.0 | / | /
CC1CC(C)CN(CC(O)COCc2ccccc2)C1 (configuration not stated) | 11.0 | -3.0 | -6.8 | -0.8 | 5.0 | 2.0 | / | /
C[C@H](CO)N1C[C@H](C)[C@@H](CN(C)C(=O)Nc2ccccc2)Oc2ccc(NS(=O)(=O)c3cn(C)cn3)cc2C1=O | 7.6 | / | -10.9 | 0.0 | / | 2.0 | / | /
Cc1ccc(CSc2nc3c(c(N(C)C)n2)CCCC3)cc1 | -97.8 | 5.3 | -5.0 | 7.5 | -21.5 | 2.0 | / | /
